We go through 3 compounds from ChEMBL document CHEMBL1141130, “A novel selective GABA(A) alpha1 receptor agonist displaying sedative and anxiolytic-like properties in rodents” (J Med Chem, 2005).

Bounds are passed on as bounds.

Experiment [1] is described as follows: Binding affinity for rat alpha-5 beta2/3 gamma2 GABA-A/BzR receptor. Summed up:
(§1)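 Recombinant rat αxβ2/3γ2 GABAA/benzodiazepine receptors expressed in HEK293 cells. Affinity measured by radioligand binding and reported as Ki. Values are means ± SEM from three independent experiments, each run in triplicate.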

For experiment [2], the system named is Mus musculus. Kind of experiment: Percent of mice not entering into the dark compartment in 120 s in 24 hr retention test at 0 hr treatment at a dose of 10 mg/Kg when given peroral […] avoidance test; n=10.
In experiment [3] the test system is Mus musculus. The experiment can be described thus: Percent of mice not entering into the dark compartment in 120 s in 24 hr retention test at 0 hr treatment at a dose of 30 mg/Kg when given peroral […] avoidance test; n=10.
Experiment [4] is described as follows: Binding affinity for rat alpha2 beta2/3 gamma2 GABA-A/BzR receptor. Summed up:
as §1

Experiment [5] concerns Rattus norvegicus. Kind of experiment: Duration of loss of the righting reflex induced by ethanol at a dose of 3 mg/Kg when given per oral; n=14. The class given is functional, Mus musculus.
Experiment [6] deals with Rattus norvegicus. Kind of experiment: Duration of loss of the righting reflex induced by ethanol at a dose of 1 mg/Kg when given per oral; n=12. Type of experiment: functional, Mus musculus.
In experiment [7] the test system is Rattus norvegicus. The experiment can be described thus: Duration of loss of the righting reflex induced by ethanol at a dose of 0.3 mg/Kg when given per oral; n=8. The class given is functional, Mus musculus.
Experiment [8] is described as follows: Binding affinity for rat alpha-1 beta2/3 gamma2 GABA A / BzR receptor. The method, boiled down: as §1
Experiment [9] is described as follows: Binding affinity for rat alpha-3 beta2/3 gamma2 GABA-A/BzR receptor. The method, boiled down: as §1
Experiment [10] has as its system Rattus norvegicus. The experiment can be described thus: Duration of loss of the righting reflex induced by ethanol at a dose of 30 mg/Kg when given per oral; n=8. Type of experiment: functional, Mus musculus.

Regarding `Cc1ccc(-c2nc3ccc(C)cn3c2CC(=O)N(C)C)cc1` [ZOLPIDEM], in experiment [1], the Ki was greater than 10 µM. In addition, the “%” value with Mus musculus [2] is reported as 50%; with Mus musculus [3] it was 70%.

`CN1C(=O)CN=C(c2ccccc2)c2cc(Cl)ccc21` [DIAZEPAM] showed a Ki in experiment [4] of 0.02 µM. The Time in the experiment with Rattus norvegicus [5] stood at 149.5 min; in the experiment on Rattus norvegicus [6], 129.3 min; in the experiment on Rattus norvegicus [7], 127.4 min.

For `Cc1ccc(-c2nn3ccc(C)nc3c2CC(=O)N(C)C)cc1`, the Ki was 0.031 µM in experiment [8], greater than 10 µM in [4], greater than 10 µM in [9] and greater than 10 µM in [1]. The same compound had a Time in the experiment on Rattus norvegicus [10] of 104.9 min. The “%” value in the experiment with Mus musculus [2] came to 40%; with Mus musculus [3], 50%.
